Assay results as given in paper PMC6244714 (European Journal of Drug Metabolism and Pharmacokinetics, 2018).
Converted amounts (≈) assume the structure as drawn. Like-named read-outs stand apart in the source and are kept apart here. Each block holds one compound with its values, some of them ahead of it.

Columns and labels:
gastric pH = conditions: omeprazole 40 mg once daily, healthy subjects; cited from earlier work
[1] = type: in vivo, human
[2] = type: in vivo, human; conditions: healthy subjects
Procedure, shortened: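 Open-label, one-sequence, two-period crossover in healthy males and females aged 18–55 years with BMI 18.5–29.9 kg/m2. Period 1: single oral 100 mg tablet of test compound after an ≥8 h fast. Period 2: proton-pump inhibitor 40 mg once daily on Days 1–9, with test compound given 2 h after it on Day 7. Safety was assessed in all subjects dosed with test compound, using TEAE nature, frequency and severity, blood pressure, pulse, hematology, biochemistry, urinalysis and 12-lead ECG.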

CYP2C19 = conditions: cited from earlier work
[3] = cited from earlier work
[4] = ref data on file, cited from earlier work
[5] = healthy volunteers; cited from earlier work

AUC ([1]; human, plasma, po, 40 mg): 4230 ng·h/mL | mean trough ([1]; omeprazole 40 mg daily oral, Day 7 of Period 2, plasma): 0.494 ng/mL
SMILES: COc1ccc2[nH]c([S+]([O-])Cc3ncc(C)c(OC)c3C)nc2c1 (stereo not shown) [Omeprazole]
gastric pH (gastric pH): ~ 5 | Total number of TEAEs reported [2]: eight | inhibitor of CYP2C19 (CYP2C19): inhibitor

SMILES: Cc1nc(C(=O)NCC(=O)O)c(O)c2ccc(Oc3ccccc3)cc12 [Roxadustat]
terminal elimination half-life (t½) ([3]; after a single dose): 12 to 14 h | time to maximum plasma concentration ([3]; after oral administration): approximately 2 h | solubility ([4]; 50 mM potassium phosphate buffer at pH 7.5): 3700 µg/mL (≈ 10.5 mM) | in vitro solubility ([4]; pH ~ 5): 6 µg/mL | solubility ([4]; simulated gastric fluid buffer at pH 1.2): 1 µg/mL (≈ 0.00284 mM) | impact on Cmax or AUCinf of S- or R-warfarin [5]: does not impact | Overall safety and tolerability ([2]; 100 mg roxadustat alone or in combination with multiple daily oral doses of 40 mg omeprazole): safe and well tolerated | substrate for CYP2C19 (CYP2C19; background statement, no reference given): not a substrate
